What is called IC50 is the concentration needed to halve the response being measured.

SMILES strings stand for the structures. In brackets after ≈: the same amount, converted by molar mass. Entries after “also recorded” stand apart in the source; their conditions may differ.

The results in this text go back to publication PMC5204042 (Journal of Breast Cancer, 2016).

What all share (format): cell-based
In assay [1] the test system is MCF-7 breast cancer cells. The assay is described as follows: MTT viability assay, MCF-7. As to conditions: Homo sapiens, MCF7, 48 h, read-out: Anticancer activity (IC50 ± SD) MCF-7.
For another assay, the target named is PKCα (Homo sapiens, UniProt P17252). The assay is described as follows: Immunoblotting to detect PKCα translocation from cytosol to plasma membrane. As to conditions: MDAMB-231, compound at IC50, 30 minutes, cytosolic PKCα normalized to 100%. Background: Immunoblotting shows a protein as a band on a membrane.
The test system of the next assay is MDAMB-231 cells. Briefly: DNA fragmentation.
The test system of the next assay is caspase-9. The assay is described as follows: Caspase-9 activity assay. As to conditions: MDAMB-231, compound at IC50, 24 hours, vs untreated.
For another assay, the system named is caspase-3. The assay is described as follows: Caspase-3 activity assay. As to conditions: MDAMB-231, compound at IC50, 24 hours, vs untreated.
A further assay relates to cytochrome c. Briefly: Mitochondrial cyt c release, immunofluorescence. To be noted: MDAMB-231, compound at IC50, 24 hours. In outline:
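Mitochondria were labelled with MitoTracker Red (200 nM, 45 min), and cytochrome c was immunostained with an anti-cyt c antibody followed by FITC anti-mouse secondary (4 h, 37 °C). Coverslips were mounted and examined by fluorescence microscopy for cyt c relocation.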

In the case of `COc1cc(/C=C/C(=O)CC(=O)/C=C/c2ccc(O)c(OC)c2)ccc1O` [Curcumin], in assay [1], the half-maximal inhibitory concentration (IC50) was 5 ± 0.8 µg/mL (≈ 13.6 µM). Also, the “translocation of PKC from cytosol to the plasma membrane” value on PKCα is given as 17%±1.9%. Further, in the assay on MDAMB-231 cells (MDAMB-231, compound at IC50, 12 hours, agarose gel), the “genomic DNA fragmentation” value is recorded as “produced distinct DNA fragments; also recorded: showed DNA fragments of different sizes”. Also, in the assay on MDAMB-231 cells (MDAMB-231 preincubated with NAC (5 mM)), the “genomic DNA fragmentation in presence of NAC” value is recorded as “intact gDNA with no visible appearance of DNA fragments”. The “increase in caspase-9 activity” value with caspase-9 was 35%. Further, the “increase in caspase-3 activity” value with caspase-3 came out at 65%. In addition, the “release of cyt c from mitochondria to cytosol” value in the assay with cytochrome c was “release of cyt c”.
